Experimental data from ChEMBL document CHEMBL1240350, “In vitro activity of CEM-101 against Streptococcus pneumoniae and Streptococcus pyogenes with defined macrolide resistance mechanisms” (Antimicrob Agents Chemother, 2010).
Values after ≈ are worked out from the molar mass of the structure shown.

Assays:
Streptococcus pyogenes [1] = test: Antibacterial activity against macrolide-resistant Streptococcus pyogenes harboring erm(A) gene after overnight incubation by agar dilution method; format: functional
Procedure, shortened: (§1)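 Agar dilution MICs on Mueller-Hinton agar with 5% sheep blood. Inoculum 10^4 CFU/spot, incubated overnight at 35°C in ambient air. Clinical S. pneumoniae or group A streptococcal isolates; resistance genotypes (erm(B), erm(A), mef(A)/mef(E)) were assigned by PCR. S. pneumoniae ATCC 49619 served as QC strain in each run. Range, MIC50 and MIC90 reported per phenotype group.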

Streptococcus pneumoniae [2] = test: Antibacterial activity against macrolide-susceptible Streptococcus pneumoniae 7127 harboring S20N mutation in L4 ribosomal protein and A105V mutation in L22 ribosomal protein after 15 passages and 10 compound-free subculturing by retest method; format: functional
Streptococcus pneumoniae [3] = test: Antibacterial activity against macrolide-resistant Streptococcus pneumoniae 3009 harboring mutation in 23S rRNA after 20 passages and 10 compound-free subculturing by retest method; format: functional
Streptococcus pneumoniae [4] = test: Antibacterial activity against macrolide-resistant Streptococcus pneumoniae 24 harboring erm(B) gene after 14 passages and 10 compound-free subculturing by retest method; format: functional; details: Streptococcus pneumoniae, 24; read-out: MIC
Procedure, shortened: (§2)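 Multistep selection by daily serial passage in subinhibitory drug concentrations. Medium was cation-adjusted Mueller-Hinton broth plus 5% lysed horse blood. Each day the next inoculum came from the tube 1–2 dilutions below the MIC whose turbidity matched the growth control, for up to 50 days. Clone MICs by CLSI macrodilution; identity to the parent confirmed by SmaI PFGE.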

Streptococcus pneumoniae [5] = test: Antibacterial activity against macrolide-susceptible Streptococcus pneumoniae 7127 harboring S20N mutation in L4 ribosomal protein and A105V mutation in L22 ribosomal protein after overnight incubation by agar dilution method; format: functional
Streptococcus pneumoniae [6] = test: Antibacterial activity against macrolide-resistant Streptococcus pneumoniae 2686 harboring mutation in L4 ribosomal protein after 25 passages and 10 compound-free subculturing by retest method; format: functional
Streptococcus pneumoniae [7] = test: Antibacterial activity against macrolide-resistant Streptococcus pneumoniae harboring mef(A) gene after overnight incubation by agar dilution method; format: functional; procedure, shortened: as §1
Streptococcus pyogenes [8] = test: Antibacterial activity against macrolide-resistant Streptococcus pyogenes 2094 harboring erm(A) gene after 43 passages and 10 compound-free subculturing by retest method
Streptococcus pneumoniae [9] = test: Antibacterial activity against macrolide-susceptible Streptococcus pneumoniae 1077 after 49 passages and 10 compound-free subculturing by retest method; format: functional
Streptococcus pyogenes [10] = test: Antibacterial activity against macrolide-susceptible Streptococcus pyogenes 2132 after overnight incubation by agar dilution method
Streptococcus pneumoniae [11] = test: Antibacterial activity against macrolide-susceptible Streptococcus pneumoniae 7127 harboring S20N mutation in L4 ribosomal protein and A105V mutation in L22 ribosomal protein after 43 passages and 10 compound-free subculturing by retest method; format: functional
Streptococcus pyogenes [12] = test: Antibacterial activity against macrolide-resistant Streptococcus pyogenes harboring mef(A) gene after overnight incubation by agar dilution method; format: functional; procedure, shortened: as §1
Streptococcus pyogenes [13] = test: Antibacterial activity against macrolide-resistant Streptococcus pyogenes 237 harboring mutation in L4 ribosomal protein after 20 passages and 10 compound-free subculturing by retest method
Streptococcus pneumoniae [14] = test: Antibacterial activity against macrolide-resistant Streptococcus pneumoniae 1635 harboring erm(A) gene after 32 passages and 10 compound-free subculturing by retest method; format: functional; procedure, shortened: as §2
Streptococcus pneumoniae [15] = test: Antibacterial activity against macrolide-resistant Streptococcus pneumoniae 3665 harboring mef(A) gene after overnight incubation by agar dilution method; format: functional
Streptococcus pyogenes [16] = test: Antibacterial activity against Streptococcus pyogenes harboring mutation in L4 ribosomal protein after overnight incubation by agar dilution method; format: functional
Procedure, shortened: (§3)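 Clinical isolates collected 1998–2008, with macrolide-resistance genes confirmed by PCR. MICs by agar dilution on Mueller-Hinton agar with 5% sheep blood. Inoculum 10^4 CFU/spot, incubated overnight at 35°C in ambient air. S. pneumoniae ATCC 49619 was the quality-control strain in every run.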

Streptococcus pyogenes [17] = test: Antibacterial activity against macrolide-resistant Streptococcus pyogenes 237 harboring mutation in L4 ribosomal protein after 43 passages and 10 compound-free subculturing by retest method
Streptococcus pneumoniae [18] = test: Antibacterial activity against Streptococcus pneumoniae harboring mef(A) gene after overnight incubation by agar dilution method; format: functional; procedure, shortened: as §3
Streptococcus pneumoniae [19] = test: Antibacterial activity against macrolide-susceptible Streptococcus pneumoniae 1077 after 43 passages and 10 compound-free subculturing by retest method; format: functional
Streptococcus pyogenes [20] = test: Antibacterial activity against Streptococcus pyogenes harboring mef(A) gene after overnight incubation by agar dilution method; format: functional; procedure, shortened: as §3
Streptococcus pyogenes [21] = test: Antibacterial activity against macrolide-resistant Streptococcus pyogenes 2011 harboring mef(A) gene after 35 passages and 10 compound-free subculturing by retest method
Streptococcus pyogenes [22] = test: Antibacterial activity against macrolide-resistant Streptococcus pyogenes 2094 harboring erm(A) gene after 6 passages and 10 compound-free subculturing by retest method
Streptococcus pyogenes [23] = test: Antibacterial activity against Streptococcus pyogenes harboring erm(B) gene after overnight incubation by agar dilution method; format: functional; procedure, shortened: as §3
Streptococcus pyogenes [24] = test: Antibacterial activity against macrolide-susceptible Streptococcus pyogenes 2132 after 28 passages and 10 compound-free subculturing by retest method
Streptococcus pyogenes [25] = test: Antibacterial activity against macrolide-resistant Streptococcus pyogenes 237 harboring mutation in L4 ribosomal protein after overnight incubation by agar dilution method
Streptococcus pneumoniae [26] = test: Antibacterial activity against macrolide-susceptible Streptococcus pneumoniae 1077 after overnight incubation by agar dilution method; format: functional
Streptococcus pneumoniae [27] = test: Antibacterial activity against macrolide-susceptible Streptococcus pneumoniae after overnight incubation by agar dilution method; format: functional; procedure, shortened: as §1
Streptococcus pneumoniae [28] = test: Antibacterial activity against macrolide-resistant Streptococcus pneumoniae 3009 harboring mutation in 23S rRNA after overnight incubation by agar dilution method; format: functional
Streptococcus pneumoniae [29] = test: Antibacterial activity against macrolide-resistant Streptococcus pneumoniae 1635 harboring erm(A) gene after 49 passages and 10 compound-free subculturing by retest method; format: functional; procedure, shortened: as §2

CC[C@H]1OC(=O)[C@H](C)[C@@H](O[C@H]2C[C@@](C)(OC)[C@@H](O)[C@H](C)O2)[C@H](C)[C@@H](O[C@@H]2O[C@H](C)C[C@H](N(C)C)[C@H]2O)[C@](C)(O)C[C@@H](C)CN(C)[C@H](C)[C@@H](O)[C@]1(C)O [AZITHROMYCIN]
MIC50 (Streptococcus pyogenes [1]): 16 mg/L (≈ 21.4 µM)
MIC90 (Streptococcus pyogenes [1]): > 64 mg/L
MIC (Streptococcus pneumoniae [2]): > 64 mg/L
MIC (Streptococcus pneumoniae [3]): > 64 mg/L
MIC (Streptococcus pneumoniae [4]): > 64 mg/L
MIC (Streptococcus pneumoniae [5]): 0.06 mg/L (≈ 0.0801 µM)
MIC (Streptococcus pneumoniae [6]): > 64 mg/L
MIC50 (Streptococcus pneumoniae [7]): 4 mg/L (≈ 5.34 µM)
MIC90 (Streptococcus pneumoniae [7]): 8 mg/L (≈ 10.7 µM)
MIC (Streptococcus pyogenes [8]): 4 mg/L (≈ 5.34 µM)
MIC (Streptococcus pneumoniae [9]): > 64 mg/L
MIC (Streptococcus pyogenes [10]): 0.06 mg/L (≈ 0.0801 µM)
MIC (Streptococcus pneumoniae [11]): 0.03 mg/L (≈ 0.0401 µM)
MIC50 (Streptococcus pyogenes [12]): 8 mg/L (≈ 10.7 µM)
MIC90 (Streptococcus pyogenes [12]): 8 mg/L (≈ 10.7 µM)
MIC (Streptococcus pyogenes [13]): 4 mg/L (≈ 5.34 µM)
MIC (Streptococcus pneumoniae [14]): 4 mg/L (≈ 5.34 µM)
MIC (Streptococcus pneumoniae [15]): 8 mg/L (≈ 10.7 µM)
MIC (Streptococcus pyogenes [16]): 2 mg/L (≈ 2.67 µM)
MIC (Streptococcus pyogenes [17]): 8 mg/L (≈ 10.7 µM)
MIC50 (Streptococcus pneumoniae [18]): 4 mg/L (≈ 5.34 µM)
MIC90 (Streptococcus pneumoniae [18]): 8 mg/L (≈ 10.7 µM)
MIC (Streptococcus pneumoniae [19]): 0.03 mg/L (≈ 0.0401 µM)
MIC50 (Streptococcus pyogenes [20]): 8 mg/L (≈ 10.7 µM)
MIC90 (Streptococcus pyogenes [20]): 8 mg/L (≈ 10.7 µM)
MIC (Streptococcus pyogenes [21]): 16 mg/L (≈ 21.4 µM)
MIC (Streptococcus pyogenes [22]): > 64 mg/L
MIC50 (Streptococcus pyogenes [23]): > 64 mg/L
MIC90 (Streptococcus pyogenes [23]): > 64 mg/L
MIC (Streptococcus pyogenes [24]): 1 mg/L (≈ 1.34 µM)
MIC (Streptococcus pyogenes [25]): 4 mg/L (≈ 5.34 µM)
MIC (Streptococcus pneumoniae [26]): 0.03 mg/L (≈ 0.0401 µM)
MIC50 (Streptococcus pneumoniae [27]): 0.125 mg/L (≈ 0.167 µM)
MIC (Streptococcus pneumoniae [28]): > 64 mg/L
MIC (Streptococcus pneumoniae [29]): > 64 mg/L
